Test results reported in article PMC6348062 (Journal of medicinal chemistry, 2016).
pIC50: −log10 of the molar value.

Key:
LMW-PTP [1] = biological target: T1, LMW-PTP (Homo sapiens, UniProt P24666); assay type: biochemical; conditions: for IC50: read-out: IC50 against LMW-PTP, weak ligands, values in mM; for mode of inhibition of LMW-PTP: Lineweaver-Burk, pNPP as substrate
T1 sequence (P24666 1-158): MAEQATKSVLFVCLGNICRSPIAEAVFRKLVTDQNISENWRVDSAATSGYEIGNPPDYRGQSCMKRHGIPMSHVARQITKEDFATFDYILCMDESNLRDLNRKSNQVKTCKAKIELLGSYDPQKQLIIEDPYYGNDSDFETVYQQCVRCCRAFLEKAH

SHP2 = biological target: T2, SHP2 (Homo sapiens, UniProt Q06124); test: PTP activity assay with pNPP, SHP2; assay type: biochemical; conditions: read-out: IC50 for SHP2; values in mM
T2 sequence (Q06124 1-593): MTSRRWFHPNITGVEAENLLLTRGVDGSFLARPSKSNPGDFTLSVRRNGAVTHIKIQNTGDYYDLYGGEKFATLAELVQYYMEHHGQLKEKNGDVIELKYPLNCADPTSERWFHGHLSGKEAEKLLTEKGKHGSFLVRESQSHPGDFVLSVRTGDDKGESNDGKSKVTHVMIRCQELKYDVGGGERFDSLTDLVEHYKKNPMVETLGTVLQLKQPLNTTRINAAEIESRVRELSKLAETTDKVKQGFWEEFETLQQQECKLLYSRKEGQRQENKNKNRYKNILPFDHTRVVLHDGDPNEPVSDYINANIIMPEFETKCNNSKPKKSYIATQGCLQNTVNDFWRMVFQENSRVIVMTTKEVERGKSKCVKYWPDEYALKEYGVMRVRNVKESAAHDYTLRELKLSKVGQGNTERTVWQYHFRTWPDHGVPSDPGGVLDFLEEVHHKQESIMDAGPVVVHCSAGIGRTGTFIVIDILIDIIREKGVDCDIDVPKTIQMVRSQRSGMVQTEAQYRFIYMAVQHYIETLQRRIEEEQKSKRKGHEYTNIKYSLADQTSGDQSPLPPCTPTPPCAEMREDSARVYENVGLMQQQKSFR

PTP1B = biological target: T3, PTP1B (Homo sapiens, UniProt P18031); test: PTP activity assay with pNPP, PTP1B; assay type: biochemical; conditions: read-out: IC50 for PTP1B; values in mM
T3 sequence (P18031 1-435): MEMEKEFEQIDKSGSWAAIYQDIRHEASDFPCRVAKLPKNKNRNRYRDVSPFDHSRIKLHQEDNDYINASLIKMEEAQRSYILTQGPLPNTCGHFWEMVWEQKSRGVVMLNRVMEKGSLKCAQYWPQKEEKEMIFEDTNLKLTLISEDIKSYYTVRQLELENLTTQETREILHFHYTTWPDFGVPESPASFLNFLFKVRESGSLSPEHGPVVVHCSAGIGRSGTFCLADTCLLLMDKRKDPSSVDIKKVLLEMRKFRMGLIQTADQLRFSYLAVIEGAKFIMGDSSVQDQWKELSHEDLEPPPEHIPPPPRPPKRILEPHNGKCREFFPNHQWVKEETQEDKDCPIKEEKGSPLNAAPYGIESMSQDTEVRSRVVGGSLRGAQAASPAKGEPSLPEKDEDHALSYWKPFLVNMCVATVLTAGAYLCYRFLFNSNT

PTPH1 = biological target: T4, PTPH1 (Homo sapiens, UniProt P26045); test: PTP activity assay with pNPP, PTPH1; assay type: biochemical
T4 sequence (P26045 1-913): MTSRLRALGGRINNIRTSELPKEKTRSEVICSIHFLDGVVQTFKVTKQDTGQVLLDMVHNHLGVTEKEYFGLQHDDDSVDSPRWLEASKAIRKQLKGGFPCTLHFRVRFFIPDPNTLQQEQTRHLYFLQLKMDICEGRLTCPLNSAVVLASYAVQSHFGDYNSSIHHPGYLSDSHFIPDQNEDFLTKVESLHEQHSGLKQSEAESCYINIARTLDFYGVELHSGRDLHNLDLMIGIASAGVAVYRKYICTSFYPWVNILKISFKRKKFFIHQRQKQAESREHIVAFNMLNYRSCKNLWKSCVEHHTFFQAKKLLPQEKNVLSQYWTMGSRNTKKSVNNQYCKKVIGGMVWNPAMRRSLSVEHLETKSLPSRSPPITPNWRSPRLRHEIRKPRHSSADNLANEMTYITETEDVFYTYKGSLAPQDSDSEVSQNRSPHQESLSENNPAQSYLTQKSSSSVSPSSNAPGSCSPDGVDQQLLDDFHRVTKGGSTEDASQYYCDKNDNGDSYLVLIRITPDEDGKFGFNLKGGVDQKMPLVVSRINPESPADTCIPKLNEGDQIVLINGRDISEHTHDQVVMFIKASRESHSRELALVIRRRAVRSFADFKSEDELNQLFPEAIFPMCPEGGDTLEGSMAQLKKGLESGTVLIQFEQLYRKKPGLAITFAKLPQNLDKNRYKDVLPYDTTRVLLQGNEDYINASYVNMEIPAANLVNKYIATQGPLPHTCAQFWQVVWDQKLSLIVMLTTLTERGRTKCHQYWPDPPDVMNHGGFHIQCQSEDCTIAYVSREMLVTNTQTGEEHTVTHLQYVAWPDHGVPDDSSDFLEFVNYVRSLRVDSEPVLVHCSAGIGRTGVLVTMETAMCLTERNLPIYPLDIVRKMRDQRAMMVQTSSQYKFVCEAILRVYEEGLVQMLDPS

panel of 24 phosphatases = test: Selectivity profiling against panel of 24 phosphatases; assay type: biochemical; conditions: for inhibitory activity against the phosphatases in the panel: at 200 μM concentration; for preference (selectivity) for LMW-PTP over the panel of other PTPs: over all 24 other phosphatases
LMW-PTP [2] = biological target: T1, LMW-PTP; test: Screen of SPAA-based focused library at ~10 μM, LMW-PTP; assay type: biochemical; conditions: compound concentration ~10 μM, crude library wells
[3] = system: insulin induced AKT phosphorylation in HepG2 cells; test: Insulin induced AKT phosphorylation in HepG2 cells; assay type: cell-based; conditions: 2 h pretreatment, 50 nM insulin 30 min, compound 33 at 16 μM
Outline: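 HepG2 cells grown in DMEM with 10% FBS at 37 °C and 5% CO2. At 60-80% confluence, cells were serum-starved overnight, then given vehicle or test compound for 2 h. They were left unstimulated or stimulated with 50 nM insulin for 30 min, then lysed. Immunoblotting used a 10% polyacrylamide gel with anti-phospho-AKT and anti-AKT antibodies, ECL detection and densitometry. pAKT/AKT ratios were normalized to vehicle.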

Structure (SMILES): O=S(=O)(O)CCN1CCOCC1 [MES]
- IC50 (LMW-PTP [1]): > 10 mM

Structure (SMILES): NC(=O)C(c1ccccc1)S(=O)(=O)O (centres unmarked) [SPAA, SulfoPhenyl Acetic Amide]
- IC50 (SHP2): > 50 mM
- IC50 (PTP1B): > 50 mM
- IC50 (LMW-PTP [1]): 2 mM

Structure (SMILES): Cc1c(Br)cc(NC(=O)C(c2ccccc2)S(=O)(=O)O)cc1Br (centres unmarked) [compound 1]
- pIC50 (PTPH1): < 3.70

Structure (SMILES): O=C(Nc1ccc(OCc2ccccc2)c(Cl)c1)C(c1ccccc1)S(=O)(=O)O (centres unmarked) [compound 2]
- pIC50 (PTPH1): < 3.70

Structure (SMILES): O=C(Nc1ccc2nc(C(F)(F)F)[nH]c2c1)C(c1ccccc1)S(=O)(=O)O (centres unmarked) [compound 3]
- pIC50 (PTPH1): < 3.70
- inhibitory activity against the phosphatases in the panel (panel of 24 phosphatases): no inhibitory activity
- preference (selectivity) for LMW-PTP over the panel of other PTPs (panel of 24 phosphatases): greater than 35 fold

Structure (SMILES): O=C(Nc1ccc(-n2ccnc2)cc1)C(c1ccccc1)S(=O)(=O)O (centres unmarked) [compound 4]
- pIC50 (PTPH1): < 4.00

Structure (SMILES): O=C(Nc1ccc(N2CCOCC2)cc1)C(c1ccccc1)S(=O)(=O)O (centres unmarked) [compound 5]
- pIC50 (PTPH1): < 3.70
- inhibitory activity against the phosphatases in the panel (panel of 24 phosphatases): no inhibitory activity

Structure (SMILES): O=C(Nc1cnc2ccccc2c1)C(c1ccccc1)S(=O)(=O)O (centres unmarked) [compound 6]
- pIC50 (PTPH1): < 3.70
- inhibitory activity against the phosphatases in the panel (panel of 24 phosphatases): no inhibitory activity

Structure (SMILES): O=C(Nc1nc2ccccc2s1)C(c1ccccc1)S(=O)(=O)O (centres unmarked) [compound 7]
- pIC50 (PTPH1): < 3.70
- mode of inhibition of LMW-PTP (LMW-PTP [1]): competitive

Structure (SMILES): O=C(Nc1cc(C(F)(F)F)cc(C(F)(F)F)c1)C(c1ccccc1)S(=O)(=O)O (centres unmarked) [compound 8]
- pIC50 (PTPH1): < 3.70

Structure (SMILES): O=C(Nc1ccccc1)C(c1ccccc1)S(=O)(=O)O (centres unmarked) [compound 9]
- inhibitory activity toward LMW-PTP (in words) (LMW-PTP [1]): significantly reduced activities
- fold decrease in inhibitory activity versus compound 7 (LMW-PTP [1]; relative to compound 7): > 15 fold

Structure (SMILES): O=C(Nc1nccs1)C(c1ccccc1)S(=O)(=O)O (centres unmarked) [compound 10]
- inhibitory activity toward LMW-PTP (in words) (LMW-PTP [1]): significantly reduced activities

Structure (SMILES): CCCNC(=O)C(c1ccccc1)S(=O)(=O)O (centres unmarked) [compound 11]
- inhibition against LMW-PTP in library screen (LMW-PTP [2]): inactive
- inhibitory activity toward LMW-PTP (in words) (LMW-PTP [1]): inactive

Structure (SMILES): O=C(Nc1nc2ccc([N+](=O)[O-])cc2s1)C(c1ccccc1)S(=O)(=O)O (centres unmarked) [compound 28]
- pIC50 (PTPH1): < 4.00
- preference (selectivity) for LMW-PTP over the panel of other PTPs (panel of 24 phosphatases): over 50 fold
- fold more active than compound 7 against LMW-PTP (LMW-PTP [1]): 3.5 fold
- mode of inhibition of LMW-PTP (LMW-PTP [1]): competitive

Structure (SMILES): CCOC(=O)c1ccc2nc(NC(=O)C(c3ccccc3)S(=O)(=O)O)sc2c1 (centres unmarked) [compound 32]
- fold more active than compound 7 against LMW-PTP (LMW-PTP [1]): 2.5 fold

Structure (SMILES): O=C(Cc1ccccc1)Nc1nc2ccc([N+](=O)[O-])cc2s1 [compound 33]
- inhibitory activity toward LMW-PTP (in words) (LMW-PTP [1]): completely abolishes
- effect on insulin induced AKT phosphorylation (in words) [3]: no effect
